From ChEMBL document CHEMBL1926550, “Synthesis and antibacterial activity of naphthyridone derivatives containing mono/difluoro-methyloxime pyrrolidine scaffolds” (2012)
In brackets after ≈: the same amount, converted by molar mass.

Columns and labels:
Type in all cases: functional
Staphylococcus aureus [1] = assay: Antibacterial activity against methicillin-resistant Staphylococcus aureus 10-1 after 18 hrs by two fold serial dilution method; settings: 10-1, 18 h
Procedure, shortened: (§1)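 Agar two-fold serial dilution in melted Mueller-Hinton agar, 128 to 0.008 μg/mL. Plates inoculated with 10⁴ cfu, incubated 35 °C for 18 h. MIC taken as lowest concentration giving no visible growth on the plate.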

Escherichia coli [2] = assay: Antibacterial activity against Escherichia coli 10-2 infected KM mouse systemic infection model assessed as decrease in mouse mortality administered orally twice after 1 and 4 hrs post infection measured up to 7 days; settings: 10-2, po
Procedure, shortened: (§2)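 Strains grown on MH agar at 35 °C for 18 h, suspended in gastric mucin. Male KM mice (19–21 g), groups of 10, infected intraperitoneally with 0.5 mL at 5–10× MLD. Four oral dose levels per drug at 1 and 4 h post infection. Mortality followed 7 days; ED50 with 95% confidence limits by Bliss method.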

Escherichia coli [3] = assay: Antibacterial activity against Escherichia coli 09-2 after 18 hrs by two fold serial dilution method; settings: 09-2, 18 h
Procedure, shortened: (§3)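 Agar two-fold serial dilution in melted Mueller-Hinton agar, final concentrations 128 down to 0.008 μg/mL. Plates inoculated with 10⁴ cfu and incubated at 35 °C for 18 h. MIC taken as the lowest concentration giving no visible growth on the plate.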

Escherichia coli [4] = assay: Antibacterial activity against Escherichia coli 10-3 after 18 hrs by two fold serial dilution method; settings: 10-3, 18 h; procedure, shortened: as §3
Staphylococcus aureus [5] = assay: Antibacterial activity against methicillin-sensitive Staphylococcus aureus 10-3 after 18 hrs by two fold serial dilution method; settings: 10-3, 18 h; procedure, shortened: as §3
Staphylococcus aureus [6] = assay: Antibacterial activity against methicillin-sensitive Staphylococcus aureus 10-6 after 18 hrs by two fold serial dilution method; settings: 10-6, 18 h; procedure, shortened: as §3
Pseudomonas aeruginosa [7] = assay: Antibacterial activity against Pseudomonas aeruginosa 10-1 after 18 hrs by two fold serial dilution method; settings: 10-1, 18 h; procedure, shortened: as §3
Enterococcus faecium [8] = assay: Antibacterial activity against Enterococcus faecium 09-2 after 18 hrs by two fold serial dilution method; settings: 09-2, 18 h; procedure, shortened: as §3
[9] = system: Staphylococcus epidermidis; assay: Antibacterial activity against methicillin-resistant Staphylococcus epidermidis 10-4 infected KM mouse systemic infection model assessed as decrease in mouse mortality administered orally twice after 1 and 4 hrs post infection measured up to 7 days; settings: 10-4, po; procedure, shortened: as §2
Escherichia coli [10] = assay: Antibacterial activity against Escherichia coli 10-2 after 18 hrs by two fold serial dilution method; settings: 10-2, 18 h; procedure, shortened: as §3
Klebsiella pneumoniae [11] = assay: Antibacterial activity against Klebsiella pneumoniae 09-2 after 18 hrs by two fold serial dilution method; settings: 09-2, 18 h; procedure, shortened: as §3
[12] = system: Staphylococcus epidermidis; assay: Antibacterial activity against methicillin-resistant Staphylococcus epidermidis 10-1 after 18 hrs by two fold serial dilution method; settings: 10-1, 18 h; procedure, shortened: as §1
Pseudomonas aeruginosa [13] = assay: Antibacterial activity against Pseudomonas aeruginosa ATCC 27853 after 18 hrs by two fold serial dilution method; settings: ATCC 27853, 18 h; procedure, shortened: as §3
Pseudomonas aeruginosa [14] = assay: Antibacterial activity against Pseudomonas aeruginosa 10-2 after 18 hrs by two fold serial dilution method; settings: 10-2, 18 h; procedure, shortened: as §3
Pseudomonas aeruginosa [15] = assay: Antibacterial activity against Pseudomonas aeruginosa 10-3 after 18 hrs by two fold serial dilution method; settings: 10-3, 18 h; procedure, shortened: as §3
Staphylococcus aureus [16] = assay: Antibacterial activity against methicillin-resistant Staphylococcus aureus 10-2 after 18 hrs by two fold serial dilution method; settings: 10-2, 18 h; procedure, shortened: as §1
Klebsiella pneumoniae [17] = assay: Antibacterial activity against Klebsiella pneumoniae 10-3 after 18 hrs by two fold serial dilution method; settings: 10-3, 18 h; procedure, shortened: as §3
Klebsiella pneumoniae [18] = assay: Antibacterial activity against Klebsiella pneumoniae 10-3 infected KM mouse systemic infection model assessed as decrease in mouse mortality administered orally twice after 1 and 4 hrs post infection measured up to 7 days; settings: 10-3, po; procedure, shortened: as §2
Staphylococcus aureus [19] = assay: Antibacterial activity against methicillin-sensitive Staphylococcus aureus 10-1 after 18 hrs by two fold serial dilution method; settings: 10-1, 18 h; procedure, shortened: as §3
Staphylococcus aureus [20] = assay: Antibacterial activity against methicillin-sensitive Staphylococcus aureus 10-2 after 18 hrs by two fold serial dilution method; settings: 10-2, 18 h; procedure, shortened: as §3
Enterococcus faecium [21] = assay: Antibacterial activity against Enterococcus faecium 09-4 after 18 hrs by two fold serial dilution method; settings: 09-4, 18 h; procedure, shortened: as §3
Staphylococcus aureus [22] = assay: Antibacterial activity against methicillin-sensitive Staphylococcus aureus 10-5 after 18 hrs by two fold serial dilution method; settings: 10-5, 18 h; procedure, shortened: as §3
[23] = system: Staphylococcus epidermidis; assay: Antibacterial activity against methicillin-sensitive Staphylococcus epidermidis 10-2 after 18 hrs by two fold serial dilution method; settings: 10-2, 18 h; procedure, shortened: as §3
Enterococcus faecium [24] = assay: Antibacterial activity against Enterococcus faecium 09-5 after 18 hrs by two fold serial dilution method; settings: 09-5, 18 h; procedure, shortened: as §3
Streptococcus pneumoniae = assay: Antibacterial activity against Streptococcus pneumoniae 10-1 after 18 hrs by two fold serial dilution method; settings: 10-1, 18 h; procedure, shortened: as §3
[25] = system: Staphylococcus epidermidis; assay: Antibacterial activity against methicillin-resistant Staphylococcus epidermidis 10-4 after 18 hrs by two fold serial dilution method; settings: 10-4, 18 h; procedure, shortened: as §1
Escherichia coli [26] = assay: Antibacterial activity against Escherichia coli 09-1 after 18 hrs by two fold serial dilution method; settings: 09-1, 18 h; procedure, shortened: as §3
Enterococcus faecalis [27] = assay: Antibacterial activity against Enterococcus faecalis 09-2 after 18 hrs by two fold serial dilution method; settings: 09-2, 18 h; procedure, shortened: as §3
Staphylococcus aureus [28] = assay: Antibacterial activity against methicillin-sensitive Staphylococcus aureus 10-4 after 18 hrs by two fold serial dilution method; settings: 10-4, 18 h; procedure, shortened: as §3
Staphylococcus aureus [29] = assay: Antibacterial activity against Staphylococcus aureus ATCC 25923 after 18 hrs by two fold serial dilution method; settings: ATCC 25923, 18 h; procedure, shortened: as §3
[30] = system: Staphylococcus epidermidis; assay: Antibacterial activity against methicillin-sensitive Staphylococcus epidermidis 10-1 after 18 hrs by two fold serial dilution method; settings: 10-1, 18 h; procedure, shortened: as §3
Klebsiella pneumoniae [31] = assay: Antibacterial activity against Klebsiella pneumoniae 10-1 after 18 hrs by two fold serial dilution method; settings: 10-1, 18 h; procedure, shortened: as §3
Enterococcus faecium [32] = assay: Antibacterial activity against Enterococcus faecium 09-3 after 18 hrs by two fold serial dilution method; settings: 09-3, 18 h; procedure, shortened: as §3
Enterococcus faecium [33] = assay: Antibacterial activity against Enterococcus faecium 09-6 after 18 hrs by two fold serial dilution method; settings: 09-6, 18 h; procedure, shortened: as §3
Escherichia coli [34] = assay: Antibacterial activity against Escherichia coli ATCC 25922 after 18 hrs by two fold serial dilution method; settings: ATCC 25922, 18 h; procedure, shortened: as §3
Staphylococcus aureus [35] = assay: Antibacterial activity against methicillin-resistant Staphylococcus aureus 10-3 after 18 hrs by two fold serial dilution method; settings: 10-3, 18 h; procedure, shortened: as §1
Staphylococcus aureus [36] = assay: Antibacterial activity against methicillin-resistant Staphylococcus aureus 10-4 after 18 hrs by two fold serial dilution method; settings: 10-4, 18 h; procedure, shortened: as §1
[37] = system: Staphylococcus epidermidis; assay: Antibacterial activity against methicillin-resistant Staphylococcus epidermidis 10-2 after 18 hrs by two fold serial dilution method; settings: 10-2, 18 h; procedure, shortened: as §1
Staphylococcus aureus [38] = assay: Antibacterial activity against methicillin-resistant Staphylococcus aureus 10-2 infected KM mouse systemic infection model assessed as decrease in mouse mortality administered orally twice after 1 and 4 hrs post infection measured up to 7 days; settings: 10-2, po; procedure, shortened: as §2
Pseudomonas aeruginosa [39] = assay: Antibacterial activity against Pseudomonas aeruginosa 10-1 infected KM mouse systemic infection model assessed as decrease in mouse mortality administered orally twice after 1 and 4 hrs post infection measured up to 7 days; settings: 10-1, po; procedure, shortened: as §2
Enterococcus faecium [40] = assay: Antibacterial activity against Enterococcus faecium 09-1 after 18 hrs by two fold serial dilution method; settings: 09-1, 18 h; procedure, shortened: as §3
Enterococcus faecalis [41] = assay: Antibacterial activity against Enterococcus faecalis 09-1 after 18 hrs by two fold serial dilution method; settings: 09-1, 18 h; procedure, shortened: as §3
Escherichia coli [42] = assay: Antibacterial activity against Escherichia coli 10-1 after 18 hrs by two fold serial dilution method; settings: 10-1, 18 h; procedure, shortened: as §3
Escherichia coli [43] = assay: Antibacterial activity against Escherichia coli 09-3 after 18 hrs by two fold serial dilution method; settings: 09-3, 18 h; procedure, shortened: as §3

## CO/N=C1\CN(c2nc3c(cc2F)c(=O)c(C(=O)O)cn3C2CC2)CC1CN (centres undefined) [GEMIFLOXACIN]
Staphylococcus aureus [1]
  MIC: 16 µg/mL (≈ 41.1 µM)
Escherichia coli [2]
  ED50: 6.86 mg/kg
Escherichia coli [3]
  MIC: 32 µg/mL (≈ 82.2 µM)
Escherichia coli [4]
  MIC: 4 µg/mL (≈ 10.3 µM)
Staphylococcus aureus [5]
  MIC: 0.06 µg/mL (≈ 0.154 µM)
Staphylococcus aureus [6]
  MIC: 0.008 µg/mL (≈ 0.0205 µM)
Pseudomonas aeruginosa [7]
  MIC: 0.25 µg/mL (≈ 0.642 µM)
Enterococcus faecium [8]
  MIC: 16 µg/mL (≈ 41.1 µM)
[9]
  ED50: 24 mg/kg
Escherichia coli [10]
  MIC: 0.25 µg/mL (≈ 0.642 µM)
Klebsiella pneumoniae [11]
  MIC: 16 µg/mL (≈ 41.1 µM)
[12]
  MIC: 0.25 µg/mL (≈ 0.642 µM)
Pseudomonas aeruginosa [13]
  MIC: 0.5 µg/mL (≈ 1.28 µM)
Pseudomonas aeruginosa [14]
  MIC: 16 µg/mL (≈ 41.1 µM)
Pseudomonas aeruginosa [15]
  MIC: 2 µg/mL (≈ 5.14 µM)
Staphylococcus aureus [16]
  MIC: 0.5 µg/mL (≈ 1.28 µM)
Klebsiella pneumoniae [17]
  MIC: 0.5 µg/mL (≈ 1.28 µM)
Klebsiella pneumoniae [18]
  ED50: 108 mg/kg
Staphylococcus aureus [19]
  MIC: 0.008 µg/mL (≈ 0.0205 µM)
Staphylococcus aureus [20]
  MIC: 2 µg/mL (≈ 5.14 µM)
Enterococcus faecium [21]
  MIC: 0.03 µg/mL (≈ 0.077 µM)
Staphylococcus aureus [22]
  MIC: 0.5 µg/mL (≈ 1.28 µM)
[23]
  MIC: 16 µg/mL (≈ 41.1 µM)
Enterococcus faecium [24]
  MIC: 16 µg/mL (≈ 41.1 µM)
Streptococcus pneumoniae
  MIC: 0.015 µg/mL (≈ 0.0385 µM)
[25]
  MIC: 4 µg/mL (≈ 10.3 µM)
Escherichia coli [26]
  MIC: 16 µg/mL (≈ 41.1 µM)
Enterococcus faecalis [27]
  MIC: 4 µg/mL (≈ 10.3 µM)
Staphylococcus aureus [28]
  MIC: 0.015 µg/mL (≈ 0.0385 µM)
Staphylococcus aureus [29]
  MIC: 0.008 µg/mL (≈ 0.0205 µM)
[30]
  MIC: 2 µg/mL (≈ 5.14 µM)
Klebsiella pneumoniae [31]
  MIC: 0.015 µg/mL (≈ 0.0385 µM)
Enterococcus faecium [32]
  MIC: 4 µg/mL (≈ 10.3 µM)
Enterococcus faecium [33]
  MIC: 0.03 µg/mL (≈ 0.077 µM)
Escherichia coli [34]
  MIC: 0.008 µg/mL (≈ 0.0205 µM)
Staphylococcus aureus [35]
  MIC: 16 µg/mL (≈ 41.1 µM)
Staphylococcus aureus [36]
  MIC: 16 µg/mL (≈ 41.1 µM)
[37]
  MIC: 0.5 µg/mL (≈ 1.28 µM)
Staphylococcus aureus [38]
  ED50: 14.9 mg/kg
Pseudomonas aeruginosa [39]
  ED50: 129 mg/kg
Enterococcus faecium [40]
  MIC: 16 µg/mL (≈ 41.1 µM)
Enterococcus faecalis [41]
  MIC: 2 µg/mL (≈ 5.14 µM)
Escherichia coli [42]
  MIC: 16 µg/mL (≈ 41.1 µM)
Escherichia coli [43]
  MIC: 16 µg/mL (≈ 41.1 µM)
